Rows were chosen to be rich in hits. Some 2.3% of all compounds tested hit in one or more screens of this group.
V1aR counter: V1a receptor agonism, counter-screen for OXTR agonists; activation, % at 3 µM; hit rate 0.25% among 320,000; CHO-V1R cells, Fluo-8 calcium fluorescence, agonist mode; 0% DMSO, 100% 3 nM vasopressin; AID 2797; P37288;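 active means activation above the mean activation of all tested compounds plus 3 SD, per screening run, cut at about 20% in these data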;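 further: signal is peak over basal fluorescence ratio across a 100 second FLIPR read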
Target sequence (P37288 whole entry, looked up): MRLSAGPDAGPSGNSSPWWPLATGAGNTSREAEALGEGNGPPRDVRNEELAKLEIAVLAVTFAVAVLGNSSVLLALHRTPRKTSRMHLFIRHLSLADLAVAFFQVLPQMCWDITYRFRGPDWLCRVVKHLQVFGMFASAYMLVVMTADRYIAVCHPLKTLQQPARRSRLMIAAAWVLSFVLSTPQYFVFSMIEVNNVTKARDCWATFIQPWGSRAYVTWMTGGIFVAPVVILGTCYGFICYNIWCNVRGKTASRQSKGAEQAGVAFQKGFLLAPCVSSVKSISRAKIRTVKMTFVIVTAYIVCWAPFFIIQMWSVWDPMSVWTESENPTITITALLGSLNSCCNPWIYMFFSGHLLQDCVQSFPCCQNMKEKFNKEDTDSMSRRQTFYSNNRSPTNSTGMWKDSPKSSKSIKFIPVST
TAAR1 ag: agonists of human TAAR1; Q96RJ0; CHO RD-HGA16 TAAR1, Fluo-8 calcium fluorescence; vehicle wells 0%, saturating PEA agonist 100%; activation, % at 3 µM; hit rate 0.99% among 360,000;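 active means activation above the mean activation of all test compounds in the run plus 3 SD, cut at about 38% in these data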
Target sequence (Q96RJ0 whole entry, looked up): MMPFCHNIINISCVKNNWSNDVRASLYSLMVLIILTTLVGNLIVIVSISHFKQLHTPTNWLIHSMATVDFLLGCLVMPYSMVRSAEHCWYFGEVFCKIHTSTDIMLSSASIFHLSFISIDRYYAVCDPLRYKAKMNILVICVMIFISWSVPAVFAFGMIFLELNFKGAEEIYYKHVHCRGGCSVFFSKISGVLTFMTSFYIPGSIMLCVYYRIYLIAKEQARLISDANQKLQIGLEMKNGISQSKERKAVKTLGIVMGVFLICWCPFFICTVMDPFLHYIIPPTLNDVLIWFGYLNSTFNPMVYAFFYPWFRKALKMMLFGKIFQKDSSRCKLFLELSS
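Test system: RD-HGA16 (CHO) cells co-expressing Gα16 and hTAAR1 / Benchmarks: DMSO vehicle as 0%, PEA at EC100 as 100% / Repeats: no replicates (n 1) / Measure: % activation from peak over basal fluorescence ratio, DMSO-to-PEA scaled / Timing: 17-24 h plating, Fluo-8 75 min 37 °C, 30 min RT / Technique: kinetic Fluo-8 calcium fluorescence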
OXTR agonist: human OXTR agonism; P30559; CHO-OTR cells, Fluo-8 calcium fluorescence; normalized: DMSO 0%, oxytocin 100%; activation, % at 3 µM; hit rate 0.32% among 320,000;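 active means activation above the mean of all tested compounds plus 3 SD, cutoff set per screening run, cut at about 20% in these data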;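 further: peak over basal fluorescence ratio from a 100 s FLIPR kinetic read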
TAAR1 antag: antagonists of human TAAR1; hit rate 1.5% among 360,000; Q96RJ0; CHO RD-HGA16 TAAR1, Fluo-8 calcium fluorescence, antagonist; inhibition, % at 3 µM;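 active means inhibition above a per-plate cutoff, the mean inhibition of test compounds on that plate plus 3 SD, cut at about 49% in these data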;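 further: 0% = DMSO plus EC80 beta-PEA response and 100% = DMSO alone without agonist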
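System: CHO RD-HGA16 cells bearing hTAAR1. Reagent: EC80 β-phenethylamine stimulus. Schedule: seeding 17-24 h prior, 75-min 37 °C, 30-min RT dye loading. Signal: Fluo-8 intracellular calcium dye fluorescence, real-time kinetic reads. Read-out: % inhibition from peak post-agonist over basal fluorescence ratio. Benchmarks: vehicle wells and EC80 agonist wells. Replicates: n of 1.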
OXTR potentiate: potentiators of human oxytocin receptor | P30559 | activation, % at 3 µM | CHO-OTR cells, Fluo-8 calcium fluorescence, potentiator mode; 0% = oxytocin EC15, 100% = EC100 | hit rate 0.061% among 320,000;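 active means activation above that plate's cutoff, the mean activation of tested compounds plus 3 SD, cut at about 6.6% in these data, passing the limit was not always enough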;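 further: 100% uses oxytocin at 75 nM as the full agonist control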
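Assay system: CHO cell line stably expressing human OTR | Also added: Oxytocin at about EC15, sub-maximal agonist stimulus | Times: Compound 6 min at room temperature before oxytocin, 100 s read | Measured by: Fluo-8 intracellular calcium fluorescence, ex 470-495, em 515-575 nm | Controls: EC15 oxytocin alone as 0%, 75 nM oxytocin as 100%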
TAAR1 ag confirm: human TAAR1 agonism, confirmed | shares compounds with TAAR1 ag | CHO RD-HGA16 TAAR1, Fluo-8 calcium fluorescence; scaled: DMSO 0%, maximal phenethylamine 100% | activation, % at 3 µM | hit rate 82% among 2,400;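 active means activation above a cutoff set at the run's mean compound activation plus 3 SD, cut at about 39% in these data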
Ga16 ag counter: nonselective agonist in parental cells, TAAR1 agonist counter-screen; shares compounds with TAAR1 ag; CHO-Ga16 parental, Fluo-8 calcium fluorescence; normalized to maximal ATP response, DMSO zero; activation, % at 3 µM; hit rate 50% among 2,400;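 active means activation above the run cutoff, the mean activation over all tested wells plus 3 SD, cut at about 12% in these data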;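 further: 0% = DMSO wells and 100% = maximal ATP response on the peak over basal ratio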
TAAR1 desensitize: counter-screen for human TAAR1 agonists: agonists that desensitize TAAR1; shares compounds with TAAR1 ag; CHO RD-HGA16 hTAAR1, Fluo-8 calcium, beta-PEA response inhibition; inhibition, % at 3 µM; hit rate 46% among 2,400; AID 651951;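 active means inhibition above the run cutoff, the mean inhibition of all test compounds plus 3 SD, cut at about 49% in these data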;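 further: beta-PEA stimulus applied at its EC80; loss of beta-PEA calcium signal after compound pretreatment read as receptor desensitization; 0% = DMSO with beta-PEA at EC80 and 100% = DMSO alone without agonist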
Ga16 antag count: nonselective Ga16 antagonist in TAAR1 agonist counter-screen | shares compounds with TAAR1 ag | CHO-Ga16 ATP-induced calcium, Fluo-8 fluorescence | inhibition, % at 3 µM | hit rate 39% among 2,400 | AID 651952;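 active means inhibition above the plate's mean compound inhibition plus 3 SD, computed per plate, cut at about 22% in these data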;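 further: 0% = EC80 ATP with DMSO and 100% = DMSO wells without ATP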
Active calls of the source: *; nt = no result shown.

SMILES	V1aR counter	TAAR1 ag	OXTR agonist	TAAR1 antag	OXTR potentiate	TAAR1 ag confirm	Ga16 ag counter	TAAR1 desensitize	Ga16 antag count
COc1cccc(C(=O)N[C@@H](CC(C)C)C(=O)N2CCC[C@H]2C(=O)NCc2ccccc2)c1	nt	-1.3	nt	-11.0	nt	nt	nt	nt	nt
[O-][n+]1ccccc1C(O)CSc1ccccc1 (centres undefined)	nt	0.1	nt	-4.5	nt	nt	nt	nt	nt
Clc1ccc(-c2nc3ccncc3[nH]2)cc1	0.2	48.6*	-0.6	19.2	5.9	71.7*	-0.8	39.9	7.6
CCCCCCCCCCn1c2c(c(=N)c3c1CCC3)CCC2	1.0	47.1*	1.1	34.2	-20.8	52.5*	23.2*	41.2	36.7*
CCN(CC)c1ccc(/C=C2/C(=O)c3ccc(C(=O)O)cc3C2=O)cc1	70.2*	264.6*	135.4*	102.7*	-12.3	213.7*	199.3*	105.2*	98.3*
Cc1ccc(SCC(=O)Nc2cc(S(=O)(=O)N3CCCCC3)ccc2C)cc1	1.2	1.6	-0.1	8.8	-9.3	nt	nt	nt	nt
CC(NC(=O)COc1ccc(N(C)S(=O)(=O)c2ccccc2)cc1)c1ccccc1 (centres undefined)	2.1	2.3	-0.3	-28.6	-10.8	nt	nt	nt	nt
CCOC(=O)[C@]12CCC=C1N(Cc1ccc(Cl)cc1Cl)C(=O)[C@H](CC(=O)NCCCN1CCCC1=O)C2	nt	-0.9	nt	-11.2	nt	nt	nt	nt	nt
O=C(c1ccco1)N1CCN(C2CN(Cc3ccc(F)cc3)S(=O)(=O)C2)CC1 (centres undefined)	nt	1.7	nt	-12.3	nt	nt	nt	nt	nt
Cc1nn(-c2ccccc2)c(C)c1/C=N/n1c(-c2ccncc2)n[nH]c1=S	1.1	46.8*	-1.0	-5.6	-4.6	92.9*	17.6*	24.0	-5.5
CCN(C(=O)COc1cc(=O)n(CC)c2ccccc12)c1cccc(Cl)c1	1.6	12.0	1.2	2.8	-11.4	nt	nt	nt	nt
CCCCOCC1CN(CCCC)S(=O)(=O)c2c(cccc2N(C)S(=O)(=O)c2ccc(C)cc2)O1 (centres undefined)	nt	-0.5	nt	3.3	nt	nt	nt	nt	nt
CN(CCNC(=O)c1ccc(CS(=O)(=O)c2c(Cl)cccc2Cl)o1)CCc1ccccc1	0.8	44.1*	0.5	-16.7	-7.5	55.1*	5.1	8.1	6.6
COc1cc(/C=N/NC(=O)c2cccnc2)ccc1OS(=O)(=O)c1ccc(C)cc1	0.9	11.8	1.0	30.4	-10.5	nt	nt	nt	nt
COC(=O)c1cc2c(c3c4ccccc4n(S(=O)(=O)c4ccc(OC)cc4)c13)C(=O)N(Cc1ccccc1OC)C2	nt	-0.7	nt	-11.5	nt	nt	nt	nt	nt
COCc1cc(N2CCNC[C@@H]2C)ccc1N1CCS(=O)(=O)CC1	nt	1.8	nt	-20.5	nt	nt	nt	nt	nt
COC(=O)[C@]12C[C@H](CC(=O)N3CCC(c4ccccc4)CC3)C(=O)N(Cc3ccccc3)C1=C[C@H](C(C)C)O[C@@H]2C1CC1	nt	-0.3	nt	-30.6	nt	nt	nt	nt	nt
Cc1ccc(C(=O)NNC(=S)NC(=O)c2ccco2)cc1	63.9*	110.7*	45.2*	33.6	-14.9	100.7*	81.8*	46.8	46.7*
COC(=O)[C@H](Cc1c[nH]c2ccccc12)NC(=O)Nc1ccccc1OC	14.5	9.5	6.5	22.8	-14.9	nt	nt	nt	nt
CCCCc1nnc(NC(=O)CCS(=O)(=O)c2ccc(Cl)cc2)s1	-0.4	14.1	-0.6	-8.7	-2.1	nt	nt	nt	nt
CC(C)C[C@H]1COc2ccc(Cl)cc2S(=O)(=O)N1C[C@H](NC(=O)OC(C)(C)C)C(C)C	nt	3.9	nt	-41.7	nt	nt	nt	nt	nt
CCCCc1c(-c2ccccc2OC)ncn1CCc1ccccc1Cl	nt	64.2*	nt	89.1*	nt	74.4*	11.1	75.3*	35.7*
CCCCNc1ccc2c3c(cccc13)C(=O)N(CCCC)C2=O	nt	497.9*	nt	107.9*	nt	182.4*	287.7*	90.4*	94.7*
NC(c1ccccc1)c1csc(NC(=O)NCCc2ccccc2)n1 (centres undefined)	nt	62.4*	nt	11.2	nt	28.1	4.6	15.6	15.3
O=S(=O)(CCNCCc1ccccc1)NC1CCCCC1	nt	42.5*	nt	13.0	nt	59.8*	0.9	17.3	-1.7
SMILES	V1aR counter	TAAR1 ag	OXTR agonist	TAAR1 antag	OXTR potentiate	TAAR1 ag confirm	Ga16 ag counter	TAAR1 desensitize	Ga16 antag count
CCCCOc1ccccc1C(=O)NNC(=S)NC(=O)c1ccccc1[N+](=O)[O-]	8.6	85.3*	9.2	34.4	-14.1	42.9*	42.6*	36.8	40.6*
COC(=O)[C@]12C[C@H](CC(=O)N3CCC(c4ccccc4)CC3)C(=O)N(Cc3ccc4c(c3)OCO4)C1=C[C@H](COCc1ccccc1)O[C@@H]2C	nt	1.4	nt	-27.0	nt	nt	nt	nt	nt
Cc1onc(-c2ccccc2)c1C(=O)NC(=S)NNC(=O)c1ccccc1O	68.0*	164.4*	65.0*	57.3*	-14.3	140.6*	103.2*	100.3*	63.1*
CNC(=O)C[C@H]1C(=O)N(CCc2ccccc2)C[C@@H]1c1ccc(OC)cc1	nt	42.5*	nt	5.1	nt	76.5*	-0.6	15.7	4.5
O=C(Cn1cnc2c(oc3ccccc32)c1=O)NCCc1ccccc1	1.1	nt	1.0	nt	-4.6	nt	1.6	nt	1.3
COCCn1nnnc1C(c1ccc(O)c(OC)c1)N1CCc2ccccc2C1 (centres undefined)	0.9	86.1*	0.9	84.2*	-3.4	103.3*	0.7	96.8*	8.8
O=C(Cc1ccccc1)NC(=S)Nc1cc(C(F)(F)F)ccc1Cl	12.3	53.2*	1.3	49.3*	-13.4	49.0*	20.4*	38.9	18.7
N#CCc1ccc(OCCCN2CCC(C(O)(c3ccccc3)c3ccccc3)CC2)cc1	nt	24.3	nt	9.4	nt	nt	nt	nt	nt
O=C(c1ccc(C(F)(F)F)cc1)N1CCN(S(=O)(=O)c2ccc3c(c2)OCCCO3)CC1	2.7	-0.8	2.8	-13.9	-13.9	nt	nt	nt	nt
O=C(Cn1nnc2ccccc2c1=O)NCCc1ccccc1	-1.4	8.6	-1.6	20.5	-4.4	nt	nt	nt	nt
Fc1ccccc1N1CCN(C(c2cccs2)c2nnnn2CCc2ccccc2)CC1 (centres undefined)	1.5	77.4*	-0.3	27.2	-5.1	82.5*	-0.3	56.5*	6.4
COc1cccc(-c2ccc(NC(=O)C3CCCN(Cc4cnc(N(C)C)s4)C3)cc2)c1 (centres undefined)	6.4	63.1*	11.2	27.7	-4.3	63.8*	32.8*	30.5	18.2
CCOC(=O)[C@H]1[C@H]2COc3ccc(Br)cc3[C@@H]2N2C(=O)c3cc(Br)ccc3NC(=O)[C@@]12C	0.8	4.4	-1.0	4.5	-9.5	nt	nt	nt	nt
Cc1ccc(S(=O)(=O)N2CCCC(C(=O)Nc3cccnc3)C2)cc1 (centres undefined)	3.2	16.1	1.9	6.5	-13.2	nt	nt	nt	nt

Screens from PubChem BioAssay.
